Reference: ChEMBL document CHEMBL5724801, “EUbOPEN Chemogenomics Library - Multiplex” (2024)
Where “and” joins values, the source holds several entries; their conditions need not be identical. Equal entries are not always repeated.

Legend:
HEK-293T = assay: Multiplex assay against HEK293T; assay type: toxicity, cell-based; settings: human
Outline: (§1)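 On a CQ1 microscope at 37°C and 5% CO2, live cells were imaged after compound addition. They had been stained at seeding with Hoechst33342, BioTracker Green Microtubule Cytoskeleton Dye, MitoTracker Red and Annexin V Alexa Fluor 680. CellPathfinder machine-learning gating assigned cells to Hoechst high-intensity objects or normal cells, normal cells to healthy, pyknosed or fragmented nuclei, and pyknosed cells to mitotic or apoptotic. Tubulin, mitochondrial-mass and membrane-permeability phenotypes are per cents of healthy-nucleus cells.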

U2OS = assay: Multiplex assay against U2OS; assay type: toxicity, cell-based; settings: human; outline: as §1
[1] = 24 h, 1 µM, compound concentration 1 uM
[2] = 24 h, 10 µM, compound concentration 10 uM
[3] = 48 h, 1 µM, compound concentration 1 uM
[4] = 48 h, 10 µM, compound concentration 10 uM
[5] = 12 h, 1 µM, compound concentration 1 uM
[6] = 12 h, 10 µM, compound concentration 10 uM

COc1cc(NC(=O)CCN2CCC(OC(=O)Nc3ccccc3-c3ccccc3)CC2)c(Cl)cc1CNC[C@H](O)c1ccc(O)c2[nH]c(=O)ccc12 [BATEFENTEROL]
Population Tubulin-Different-Phenotype (%) (HEK-293T; [1]): 35% and 27%
Total Cell Count (HEK-293T; [1]): 527 and 403
Population Membrane Permeable-Phenotype (%) (HEK-293T; [2]): 0%
Population Mitochondria Different-Phenotype (%) (HEK-293T; [2]): 100% and 89%
Population Normal (%) (HEK-293T; [2]): 66% and 93%
Population Pyknosed Nuclei (%) (HEK-293T; [2]): 0% and 19%
Population Tubulin-Different-Phenotype (%) (HEK-293T; [2]): 100% and 78%
Population Apoptotic (%) (HEK-293T; [3]): 35% and 51%
Population Fragmented Nuclei (%) (HEK-293T; [3]): 15% and 13%
Population Healthy Nuclei (%) (HEK-293T; [3]): 75% and 79%
Population Hoechst High Intensity Objects (%) (HEK-293T; [3]): 3%
Population Membrane Permeable-Phenotype (%) (HEK-293T; [3]): 0%
Population Mitochondria Different-Phenotype (%) (HEK-293T; [3]): 36% and 42%
Population Mitotic Cells (%) (HEK-293T; [3]): 65% and 48%
Population Normal (%) (HEK-293T; [3]): 96%
Population Pyknosed Nuclei (%) (HEK-293T; [3]): 8% and 6%
Population Tubulin-Different-Phenotype (%) (HEK-293T; [3]): 17%
Total Cell Count (HEK-293T; [3]): 744 and 547
Population Apoptotic (%) (HEK-293T; [4]): 100% and 57%
Population Hoechst High Intensity Objects (%) (HEK-293T; [4]): 7%
Population Membrane Permeable-Phenotype (%) (HEK-293T; [4]): 0%
Population Mitochondria Different-Phenotype (%) (HEK-293T; [4]): 66% and 76%
Population Normal (%) (HEK-293T; [4]): 92%
Population Pyknosed Nuclei (%) (HEK-293T; [4]): 16% and 11%
Population Tubulin-Different-Phenotype (%) (HEK-293T; [4]): 66% and 74%
Population Apoptotic (%) (U2OS; [5]): 68% and 85%
Population Fragmented Nuclei (%) (U2OS; [5]): 29% and 14%
Population Healthy Nuclei (%) (U2OS; [5]): 49% and 78%
Population Hoechst High Intensity Objects (%) (U2OS; [5]): 4% and 1%
Population Membrane Permeable-Phenotype (%) (U2OS; [5]): 5% and 9%
Population Mitochondria Different-Phenotype (%) (U2OS; [5]): 5% and 6%
Population Mitotic Cells (%) (U2OS; [5]): 31% and 14%
Population Normal (%) (U2OS; [5]): 95% and 98%
Population Pyknosed Nuclei (%) (U2OS; [5]): 21% and 7%
Population Tubulin-Different-Phenotype (%) (U2OS; [5]): 4% and 7%
Total Cell Count (U2OS; [5]): 159 and 98
Population Apoptotic (%) (U2OS; [6]): 72% and 88%
Population Fragmented Nuclei (%) (U2OS; [6]): 37% and 18%
Population Healthy Nuclei (%) (U2OS; [6]): 44% and 59%
Population Hoechst High Intensity Objects (%) (U2OS; [6]): 6% and 7%
Population Membrane Permeable-Phenotype (%) (U2OS; [6]): 60% and 57%
Population Mitochondria Different-Phenotype (%) (U2OS; [6]): 67% and 95%
Population Mitotic Cells (%) (U2OS; [6]): 27% and 11%
Population Normal (%) (U2OS; [6]): 93% and 92%
Population Pyknosed Nuclei (%) (U2OS; [6]): 18% and 22%
Population Tubulin-Different-Phenotype (%) (U2OS; [6]): 75% and 97%
Total Cell Count (U2OS; [6]): 196 and 82
Population Apoptotic (%) (U2OS; [1]): 74% and 100%
Population Fragmented Nuclei (%) (U2OS; [1]): 27% and 12%
Population Healthy Nuclei (%) (U2OS; [1]): 55% and 75%
Population Hoechst High Intensity Objects (%) (U2OS; [1]): 2% and 1%
Population Membrane Permeable-Phenotype (%) (U2OS; [1]): 9% and 5%
Population Mitochondria Different-Phenotype (%) (U2OS; [1]): 9% and 6%
Population Mitotic Cells (%) (U2OS; [1]): 25% and 0%
Population Normal (%) (U2OS; [1]): 97% and 98%
Population Pyknosed Nuclei (%) (U2OS; [1]): 17% and 11%
Population Tubulin-Different-Phenotype (%) (U2OS; [1]): 5% and 2%
Total Cell Count (U2OS; [1]): 182 and 103
Population Apoptotic (%) (U2OS; [2]): 79% and 73%
Population Fragmented Nuclei (%) (U2OS; [2]): 38% and 29%
Population Healthy Nuclei (%) (U2OS; [2]): 38% and 42%
Population Hoechst High Intensity Objects (%) (U2OS; [2]): 4% and 9%
Population Membrane Permeable-Phenotype (%) (U2OS; [2]): 32% and 52%
Population Mitochondria Different-Phenotype (%) (U2OS; [2]): 59% and 91%
Population Mitotic Cells (%) (U2OS; [2]): 20% and 26%
Population Normal (%) (U2OS; [2]): 95% and 90%
Population Pyknosed Nuclei (%) (U2OS; [2]): 22% and 27%
Population Tubulin-Different-Phenotype (%) (U2OS; [2]): 44% and 91%
Total Cell Count (U2OS; [2]): 199 and 93
Population Apoptotic (%) (U2OS; [3]): 82% and 85%
Population Fragmented Nuclei (%) (U2OS; [3]): 26% and 17%
Population Healthy Nuclei (%) (U2OS; [3]): 54% and 64%
Population Hoechst High Intensity Objects (%) (U2OS; [3]): 3% and 4%
Population Membrane Permeable-Phenotype (%) (U2OS; [3]): 3%
Population Mitochondria Different-Phenotype (%) (U2OS; [3]): 5% and 1%
Population Mitotic Cells (%) (U2OS; [3]): 17% and 14%
Population Normal (%) (U2OS; [3]): 96% and 95%
Population Pyknosed Nuclei (%) (U2OS; [3]): 19% and 17%
Population Tubulin-Different-Phenotype (%) (U2OS; [3]): 3% and 1%
Total Cell Count (U2OS; [3]): 242 and 123
Population Apoptotic (%) (U2OS; [4]): 92% and 94%
Population Fragmented Nuclei (%) (U2OS; [4]): 41% and 29%
Population Healthy Nuclei (%) (U2OS; [4]): 39% and 32%
Population Hoechst High Intensity Objects (%) (U2OS; [4]): 6% and 10%
Population Membrane Permeable-Phenotype (%) (U2OS; [4]): 31% and 38%
Population Mitochondria Different-Phenotype (%) (U2OS; [4]): 43% and 70%
Population Mitotic Cells (%) (U2OS; [4]): 7% and 5%
Population Normal (%) (U2OS; [4]): 93% and 89%
Population Pyknosed Nuclei (%) (U2OS; [4]): 18% and 37%
Population Tubulin-Different-Phenotype (%) (U2OS; [4]): 23% and 48%
Total Cell Count (U2OS; [4]): 221 and 105
